The source made the active and inactive calls. No cut-off for these calls is given here.

Consider four compounds from ChEMBL document CHEMBL4014315 (J Med Chem, 2017).

The target of data set [1] is T1, Broad substrate specificity ATP-binding cassette transporter ABCG2 (Homo sapiens, UniProt Q9UNQ0).
T1 sequence (Q9UNQ0 whole entry): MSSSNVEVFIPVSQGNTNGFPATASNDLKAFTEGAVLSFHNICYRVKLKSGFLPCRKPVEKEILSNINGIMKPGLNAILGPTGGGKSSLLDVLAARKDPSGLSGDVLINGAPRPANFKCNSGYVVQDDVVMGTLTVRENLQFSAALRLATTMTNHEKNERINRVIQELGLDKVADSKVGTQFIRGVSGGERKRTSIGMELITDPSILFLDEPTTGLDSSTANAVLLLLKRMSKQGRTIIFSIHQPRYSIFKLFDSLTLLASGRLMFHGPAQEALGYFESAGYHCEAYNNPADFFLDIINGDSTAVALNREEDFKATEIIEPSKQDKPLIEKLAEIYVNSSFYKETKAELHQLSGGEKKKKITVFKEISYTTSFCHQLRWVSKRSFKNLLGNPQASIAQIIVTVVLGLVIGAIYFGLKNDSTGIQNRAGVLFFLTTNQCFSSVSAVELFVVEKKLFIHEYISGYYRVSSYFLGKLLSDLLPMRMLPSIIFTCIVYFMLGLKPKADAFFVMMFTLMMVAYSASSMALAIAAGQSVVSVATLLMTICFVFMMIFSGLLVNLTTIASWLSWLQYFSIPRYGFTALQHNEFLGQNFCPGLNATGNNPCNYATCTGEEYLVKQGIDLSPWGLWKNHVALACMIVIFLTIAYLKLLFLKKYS
Kind of data set: Non-competitive inhibition of recombinant human GFP-fused ABCG2 expressed in MDCK2 cells up to 100 nM preincubated for 30 mins followed by varying levels of Hoechst 33342 addition measured immediately at 60 sec time interval for 120 mins by Hanes-Woolf plot analysis. The format is cell-based. The following applies: 2 h. An outline of the steps: (§1)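 Kinetics were run with Hoechst 33342 as the fluorescent ABCG2 substrate at varying levels, combined with several modulator concentrations. Data were analysed by double-reciprocal Lineweaver-Burk, half-reciprocal Hanes-Woolf and Cornish-Bowden direct linear plots. Changes in Vmax and KM with modulator concentration defined the mode: competitive, non-competitive or mixed type.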

The target of data set [2] is T1, Broad substrate specificity ATP-binding cassette transporter ABCG2. Briefly: Non-competitive inhibition of recombinant human GFP-fused ABCG2 expressed in MDCK2 cells up to 100 nM preincubated for 30 mins followed by varying levels of Hoechst 33342 addition measured immediately at 60 sec time interval for 120 mins by Lineweaver-Burk plot analysis. Type of data set: cell-based. The following applies: 2 h. In outline:
as §1

Data set [3] concerns MDCK-II. Briefly: Potentiation of SN-38 induced cytotoxicity against MDCK2 cells at 0.01 to 5 uM after 72 hrs by MTT assay. The format is functional, cell-based. The following applies: Canis lupus familiaris. An outline of the steps:
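Parental MDCK II cells were given SN-38 dilutions combined with different modulator concentrations, with viability read by MTT.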

Data set [4] deals with T2, ABCG2 (Homo sapiens, UniProt Q9UNQ0).
T2 sequence (Q9UNQ0 whole entry): T1 sequence (Q9UNQ0 whole entry)
Briefly: Inhibition of recombinant human GFP-fused ABCG2 expressed in MDCK2 cells assessed as reduction in Hoechst 33342 efflux at […] preincubated for 30 mins followed by Hoechst 33342 addition measured immediately at 60 sec time interval for 120 mins by fluorescence assay relative to Ko143. The following applies: MDCK2 cells expressing recombinant GFP-fused human ABCG2, probe Hoechst 33342, read-out: Imax. The format is cell-based.

Data set [5] deals with T1, Broad substrate specificity ATP-binding cassette transporter ABCG2. Briefly: Inhibition of human GFP-fused ABCG2 expressed in MDCK2 cells assessed as potentiation of SN-38 induced cytotoxicity by measuring cell viability at 1 uM after 72 hrs by MTT assay. The format is cell-based. An outline of the steps:
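Reversal MTT assay in ABCG2-overexpressing MDCK II cells: SN-38 dilutions were combined with different modulator concentrations. Parental MDCK II cells defined total inhibition, and overexpressing cells without modulator defined no inhibition. GI50 values were plotted against log modulator concentration to derive IC50.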
(In general: Formazan colour is commonly taken as a measure of viable cells.)

For data set [6] the target is unchanged. Briefly: Non-competitive inhibition of recombinant human GFP-fused ABCG2 expressed in MDCK2 cells up to 100 nM preincubated for 30 mins followed by varying levels of Hoechst 33342 addition measured immediately at 60 sec time interval for 120 mins by Cornish-Bowden plot analysis. The format is cell-based. The following applies: 2 h. An outline of the steps: as §1

Data set [7] is described as follows: Cytotoxicity against MDCK2 cells assessed as cell growth inhibition after 72 hrs by MTT assay. The format is cell-based, Canis lupus familiaris, MDCK-II. The following applies: dog.
Data set [8] has as its target T1, Broad substrate specificity ATP-binding cassette transporter ABCG2. Briefly: Activation of ABCG2 (unknown origin) ATPase activity expressed in baculovirus infected high five cell membranes by ascorbic acid/ammonia molybdate reaction-based colorimetric analysis. The following applies: read-out: EC50. In outline: (§2)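 Colorimetric ATPase assay of ABCG2 membranes; activity expressed relative to control. Where data were biphasic, a combined increasing plus decreasing logistic equation with the Hill coefficient fixed at one was fitted, giving an activating and an inactivating K.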

The target is the same in data set [9]. Kind of data set: Inhibition of recombinant human GFP-fused ABCG2 expressed in MDCK2 cells assessed as reduction in Hoechst 33342 efflux preincubated for 30 mins followed by Hoechst 33342 addition measured immediately at 60 sec time interval for 120 mins by fluorescence assay. Type of data set: cell-based. In outline: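 Hoechst 33342 accumulation assay: the dye is an ABCG2 substrate whose fluorescence rises when bound to DNA or embedded in membrane. Intracellular accumulation serves as the read-out of transporter inhibition.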

For data set [10] the target is unchanged. Kind of data set: Ratio of IC50 for inhibition of human GFP-fused ABCG2 expressed in MDCK2 cells to EC50 for inhibition of human GFP-fused ABCG2 expressed in MDCK2 cells assessed as potentiation of SN-38 induced cytotoxicity by measuring cell viability. The format is cell-based.
The target of data set [11] is T2, ABCG2. Briefly: Activation of ABCG2 (unknown origin) ATPase activity expressed in baculovirus infected high five cell membranes assessed as protein Vmax by ascorbic acid/ammonia molybdate reaction-based colorimetric analysis relative to basal control. The following applies: read-out: Vmax. An outline of the steps: as §2
Data set [12] can be described thus: Cytotoxicity against ABCG2 over-expressing MDCK2 cells assessed as cell growth inhibition after 72 hrs by MTT assay. Type of data set: ADME, cell-based, Canis lupus familiaris, MDCK-II. The following applies: dog.
Data set [13] relates to MDCK-II. Briefly: Cytotoxicity against ABCG2 over-expressing MDCK2 cells assessed as effect on cell proliferation at low concentration after 72 hrs in absence of DMSO and presence of 1% methanol by MTT assay. The format is ADME, cell-based, Canis lupus familiaris. The following applies: dog. An outline of the steps:
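Modified MTT viability assay in ABCG2-overexpressing MDCK II cells, run without DMSO and with a constant 1% methanol.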

The target in another data set is ABCB1 (Homo sapiens, UniProt P08183). Briefly: Inhibition of ABCB1 in human A2780adr cells assessed as reduction in calcein AM levels at 10 uM preincubated for 30 mins followed by calcein AM addition measured immediately at 60 sec time interval for 60 mins by fluorescence assay relative to Cyclosporine A. The following applies: probe calcein AM. The format is cell-based. In outline: (§3)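 Calcein AM assay in A2780adr cells (ABCB1 overexpressing) and H69AR cells (ABCC1 overexpressing). Compounds were screened at 10 µM, with inhibition relative to cyclosporine A as the total-inhibition control.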

The target in data set [14] is T1, Broad substrate specificity ATP-binding cassette transporter ABCG2. Kind of data set: Competitive inhibition of recombinant human GFP-fused ABCG2 expressed in MDCK2 cells up to 5620 nM preincubated for 30 mins followed by varying levels of Hoechst 33342 addition measured immediately at 60 sec time interval for 120 mins by Lineweaver-Burk plot analysis. Type of data set: cell-based. The following applies: 2 h. In outline: as §1

The target is the same in data set [15]. Kind of data set: Competitive inhibition of recombinant human GFP-fused ABCG2 expressed in MDCK2 cells up to 5620 nM preincubated for 30 mins followed by varying levels of Hoechst 33342 addition measured immediately at 60 sec time interval for 120 mins by Hanes-Woolf plot analysis. Type of data set: cell-based. The following applies: 2 h. An outline of the steps: as §1

Data set [16] concerns the target ATP-dependent translocase ABCB1 (Homo sapiens, UniProt P08183). Kind of data set: Inhibition of ABCB1 in human A2780adr cells assessed as reduction in calcein AM levels preincubated for 30 mins followed by calcein AM addition measured immediately at 60 sec time interval for 60 mins by fluorescence assay. Type of data set: cell-based. An outline of the steps: as §3

Data set [17] addresses T1, Broad substrate specificity ATP-binding cassette transporter ABCG2. Kind of data set: Competitive inhibition of recombinant human GFP-fused ABCG2 expressed in MDCK2 cells up to 1000 nM preincubated for 30 mins followed by varying levels of Hoechst 33342 addition measured immediately at 60 sec time interval for 120 mins by Cornish-Bowden plot analysis. The format is cell-based. The following applies: 2 h. In outline: as §1

Data set [18] addresses T2, ABCG2. Briefly: Activation of ABCG2 (unknown origin) ATPase activity expressed in baculovirus infected high five cell membranes assessed as protein Vmax at 0.5 uM by ascorbic acid/ammonia molybdate reaction-based colorimetric analysis relative to basal control. The following applies: read-out: Vmax. An outline of the steps:
as §2

For data set [19], the target named is T1, Broad substrate specificity ATP-binding cassette transporter ABCG2. Briefly: Mixed type inhibition of recombinant human GFP-fused ABCG2 expressed in MDCK2 cells preincubated for 30 mins followed by varying levels of Hoechst 33342 addition measured immediately at 60 sec time interval for 120 mins by Cornish-Bowden plot analysis. The following applies: 2 h. The format is cell-based. An outline of the steps: as §1

The target is the same in data set [20]. Kind of data set: Inhibition of ABCG2 (unknown origin) ATPase activity expressed in baculovirus infected high five cell membranes by ascorbic acid/ammonia molybdate reaction-based colorimetric analysis. An outline of the steps: as §2
Data set [21] has as its target T2, ABCG2. Briefly: Activation of ABCG2 (unknown origin) ATPase activity expressed in baculovirus infected high five cell membranes assessed as protein Vmax at 35 uM by ascorbic acid/ammonia molybdate reaction-based colorimetric analysis relative to basal control. The following applies: read-out: Vmax. In outline: as §2
Data set [22] can be described thus: Therapeutic index, ratio of GI50 for ABCG2 over-expressing MDCK2 cells to IC50 for recombinant human GFP-fused ABCG2 expressed in MDCK2 cells. The format is cell-based.

Sequence of ATP-dependent translocase ABCB1 (P08183 whole entry): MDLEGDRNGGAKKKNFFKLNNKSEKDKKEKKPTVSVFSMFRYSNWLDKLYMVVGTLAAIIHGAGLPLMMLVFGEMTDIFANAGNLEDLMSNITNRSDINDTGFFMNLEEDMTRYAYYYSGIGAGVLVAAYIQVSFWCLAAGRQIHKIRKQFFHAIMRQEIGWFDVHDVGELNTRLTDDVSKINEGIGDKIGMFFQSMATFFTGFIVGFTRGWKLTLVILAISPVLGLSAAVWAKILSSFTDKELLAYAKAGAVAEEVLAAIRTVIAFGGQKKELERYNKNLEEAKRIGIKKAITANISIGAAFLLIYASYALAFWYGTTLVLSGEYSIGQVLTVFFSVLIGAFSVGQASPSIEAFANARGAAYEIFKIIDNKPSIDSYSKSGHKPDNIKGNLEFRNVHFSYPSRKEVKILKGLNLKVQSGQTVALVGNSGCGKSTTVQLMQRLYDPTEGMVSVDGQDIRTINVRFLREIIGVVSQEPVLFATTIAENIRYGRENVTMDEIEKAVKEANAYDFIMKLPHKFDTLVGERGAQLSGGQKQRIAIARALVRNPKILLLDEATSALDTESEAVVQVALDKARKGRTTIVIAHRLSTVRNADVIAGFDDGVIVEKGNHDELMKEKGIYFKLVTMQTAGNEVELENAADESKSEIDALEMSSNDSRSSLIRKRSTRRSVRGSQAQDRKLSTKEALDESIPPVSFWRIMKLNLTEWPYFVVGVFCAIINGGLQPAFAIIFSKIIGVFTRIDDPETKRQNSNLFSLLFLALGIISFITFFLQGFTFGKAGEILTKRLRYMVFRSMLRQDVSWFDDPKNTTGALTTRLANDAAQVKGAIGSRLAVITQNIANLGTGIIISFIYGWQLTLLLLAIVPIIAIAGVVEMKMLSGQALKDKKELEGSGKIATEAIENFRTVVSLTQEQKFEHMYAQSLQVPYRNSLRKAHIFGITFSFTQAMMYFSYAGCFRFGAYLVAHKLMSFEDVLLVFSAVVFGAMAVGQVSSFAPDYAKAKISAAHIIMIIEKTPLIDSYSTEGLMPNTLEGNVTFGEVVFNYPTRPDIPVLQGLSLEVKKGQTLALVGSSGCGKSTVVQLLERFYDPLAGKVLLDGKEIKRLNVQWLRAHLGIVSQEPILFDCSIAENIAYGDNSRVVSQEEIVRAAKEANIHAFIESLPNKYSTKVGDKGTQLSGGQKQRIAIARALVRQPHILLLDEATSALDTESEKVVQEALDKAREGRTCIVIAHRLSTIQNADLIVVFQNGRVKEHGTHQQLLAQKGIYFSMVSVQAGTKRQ
Sequence of ABCB1 (P08183 whole entry): as above

One may read the GI50 as the concentration at which growth is held to half of that of the control. In general, EC50 refers to the concentration at which the effect is half-maximal. The term IC50 denotes the concentration that gives 50% inhibition. For `O=[N+]([O-])c1ccc(Nc2nc(-c3cccnc3)nc3ccccc23)cc1`, the “inhibition (INH)” value in [1], in data set [2], in data set [5] and in data set [6] was “Active” throughout. For the same compound, the outcome in the data set on MDCK-II [3] was inactive. The Emax at 2 h at ABCG2 [4] fell in the range of 80 to 110%. In addition, the GI50 at 72 h is 74.1 µM in data set [7] and 73.3 µM in data set [12]. The EC50 in data set [8] stood at 0.009 µM. The IC50 in [9] amounted to 0.0641 µM. The “Ratio IC50/EC50” value in data set [10] was 3. Further, on ABCG2 [11], the Emax worked out at 164%. Moreover, the Activity result in the data set on MDCK-II [13] is on record as “Non-Toxic”.
The term inhibition denotes the percentage by which the read-out fell short of the control. As to `COc1cccc(Nc2nc(-c3ccncc3)nc3ccccc23)c1`, the inhibition at 1 h, 10 µM on ABCB1 is greater than 25%. In addition, at ABCG2 [4], the Emax at 2 h lay in the range of 80 to 110%. For the same compound, the “inhibition (INH)” value in data set [14], in data set [15] and in [17] was “Active” in each case. In data set [8], the EC50 worked out at 0.042 µM. The IC50 in data set [9] was 0.558 µM; in data set [16], 5.43 µM. The Emax on ABCG2 [11] was 132%.
Broadly, the Ki is a measure of affinity in units of concentration, obtained from inhibition or displacement. High values mean weaker binding, low ones tighter binding. Turning to `FC(F)(F)c1cccc(Nc2nc(-c3ccncc3)nc3ccccc23)c1`, the Emax at 0.5 µM at ABCG2 [18] was 155%. Besides, the Emax at 2 h on ABCG2 [4] was in the range of 80 to 110%. Moreover, the GI50 at 72 h in [7] is 12.3 µM; in data set [12], 12.6 µM. In data set [19], the “inhibition (INH)” value is reported as “Active”. Also, the Ki in data set [20] is 28 µM. Further, in data set [9], the IC50 was 0.216 µM. Further, the Emax at 35 µM on ABCG2 [21] came out at 25%. In data set [22], the TI was 58.3.
Turning to `FC(F)(F)c1ccc(Nc2nc(-c3ccncc3)nc3ccccc23)cc1`, the Emax at 2 h at ABCG2 [4] was 80 to 110%. The GI50 at 72 h was found to be 166 µM in data set [7] and 117 µM in data set [12]. This compound also had a Ki in data set [20] of 27 µM. In addition, the IC50 in data set [9] amounted to 0.488 µM. For the same compound, the Emax on ABCG2 [11] turned out to be 152%. Besides, the TI in data set [22] worked out at 240.
